# Rows were chosen to be rich in hits. Some 2% of all compounds tested hit in one or more screens of this group.
# UPR CHOP act: activators of apoptotic arm of unfolded protein response (CHOP); activation, % at 10 µM; AID 449763; CHO-CHOP luciferase reporter, UPR activation, luminescence; percent of tunicamycin response over DMSO baseline; 0.34% of 330,000 active;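 active means at 10 µM dose, activation of 40% or more, normalized to positive control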;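 further: 100% = tunicamycin at 10 µg/mL and 0% = DMSO alone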
#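 Dosing – one dose, 10 µM in 0.5% DMSO · System – CHO-CHOP cells, stable luciferase reporter of PERK-eIF2a-CHOP signalling · Input – 500 cells/well · Control set – tunicamycin 10 µg/mL final as positive, DMSO-only wells as negative · Timing – 6 h compound treatment, 37 °C · Measure – % activation vs tunicamycin · Technique – luminescence read with Steady-Glo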
# A1 inh: inhibitors of the anti-apoptotic protein A1, read as caspase activation; MEF A1-2A-BIM cells, Caspase-Glo 3/7 luminescence, 3 h; percent of clofoctol response, vehicle zero; caspase activation, % (no concentration beside the values); 0.066% of 330,000 active; AID 2462;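 active means over half of replicate activation scores above 10%, or exactly half above 10 with the replicate mean above 10; inconclusive means replicate mean below 10 yet half the replicates above 10; inactive means over half of replicates below 10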
# MC4R barr agon: activates human MC4R beta-arrestin recruitment | P32245 | U2OS MC4R beta-arrestin complementation, luminescence; percent of melanotan II response, DMSO zero | activation, % at 8.9 µM | 0.98% of 360,000 active;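 active means activation above a per-plate cutoff, the mean activation of sample wells on that plate plus 3 SD, cut at about 8% in these data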
# UPR XBP1 act: activators of adaptive arm of unfolded protein response (XBP1). CHO-XBP1 luciferase reporter, IRE1-XBP1 UPR activation, luminescence; percent of tunicamycin response, DMSO as zero. 0.33% of 330,000 active. activation, % at 20 µM;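 active means versus positive control, 20 µM dose yields 30% or more activation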;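 further: 100% = tunicamycin at 10 µg/mL and 0% = DMSO only wells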
#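 Material: CHO cell line with stable XBP1 luciferase reporter; buffer or medium: F12 medium containing 10% fetal bovine serum; compound: single point, 20 µM final compound, 1% DMSO; incubation: 6 h treatment, 37 °C; measured by: glow luminescence from Steady-Glo reagent; evaluation: activation, % of tunicamycin; control set: tunicamycin high, DMSO low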
# MC4R antagonist: antagonists of human melanocortin 4 receptor (MC4R); P32245; MC4R-expressing cells, MTII-stimulated cAMP, LANCE TR-FRET; inhibition, % at 6.5 µM; 0.48% of 360,000 active; AID 540295;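 active means inhibition above its plate's cutoff, the mean of tested wells on that plate plus 3 SD, cut at about 29% in these data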;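 further: 0% = Melanotan II alone and 100% = Melanotan II plus saturating MCL0020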
#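 material = U2OS cells stably expressing human melanocortin 4 receptor (MC4R) | also added = Melanotan II challenge | dosing = single nominal compound dose of 6.5 µM | detection = TR-FRET with Eu-cAMP and labeled anti-cAMP, 671 nm | replication = singlicate | timing = compound 30 min, challenge 1 h, detection 1 h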
# U2OS cAMP counter: U2OS forskolin cAMP inhibition counter-screen. shares compounds with MC4R antagonist. parental U2OS, LANCE TR-FRET. inhibition, % at 6.5 µM. 26% of 1,600 active. AID 602193;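 active means mean inhibition over triplicates above the low-control well mean plus 3 SD, set per campaign, cut at about 13% in these data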;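 further: signal is single emission at 671 nm which falls as cellular cAMP rises; 0% = forskolin-stimulated wells and 100% = buffer without forskolin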
# MC4R cAMP antag: human MC4R cAMP antagonism confirmation; shares compounds with MC4R antagonist; MC4R-expressing cells, MTII-stimulated cAMP, TR-FRET; inhibition, % at 6.5 µM; 27% of 1,600 active; in the data active means inhibition above about 29%;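 further: 0% = agonist stimulated wells alone and 100% = agonist stimulated wells plus saturating reference antagonist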
# MC4R barr conf: human MC4R beta-arrestin agonism confirmation. 31% of 2,400 active. AID 602192. shares compounds with MC4R barr agon. activation, % at 8.9 µM. U2OS MC4R beta-arrestin recruitment, luminescence; scaled DMSO 0%, Melanotan II 100%;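 active means mean activation across replicates above the hit cutoff set in the earlier primary screen, cut at about 8% in these data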
# MOR DOR agonist: OPRM1-OPRD1 heterodimer agonism counter-screen; shares compounds with MC4R barr agon; U2OS PathHunter beta-arrestin, beta-gal luminescence; percent of deltorphin B response, DMSO zero; activation, % at 9.2 µM; 5.8% of 2,400 active; AID 602194;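 active means mean activation across replicates exceeds the hit threshold derived in the earlier primary screen, cut at about 18% in these data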;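 further: 100% = deltorphin B at 0.9 µM final and 0% = DMSO alone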
# Target sequence (P35372 whole entry, looked up): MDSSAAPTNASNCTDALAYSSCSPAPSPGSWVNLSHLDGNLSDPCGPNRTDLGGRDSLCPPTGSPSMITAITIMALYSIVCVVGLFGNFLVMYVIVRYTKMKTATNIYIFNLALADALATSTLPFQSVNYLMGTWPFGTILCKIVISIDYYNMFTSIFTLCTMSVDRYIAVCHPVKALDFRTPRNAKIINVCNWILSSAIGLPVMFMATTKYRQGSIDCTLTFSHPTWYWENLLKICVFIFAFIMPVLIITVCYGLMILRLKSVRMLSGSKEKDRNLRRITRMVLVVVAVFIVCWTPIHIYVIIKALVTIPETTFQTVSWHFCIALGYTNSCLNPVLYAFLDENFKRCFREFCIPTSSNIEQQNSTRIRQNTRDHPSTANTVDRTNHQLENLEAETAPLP
# Target sequence (P41143 whole entry, looked up): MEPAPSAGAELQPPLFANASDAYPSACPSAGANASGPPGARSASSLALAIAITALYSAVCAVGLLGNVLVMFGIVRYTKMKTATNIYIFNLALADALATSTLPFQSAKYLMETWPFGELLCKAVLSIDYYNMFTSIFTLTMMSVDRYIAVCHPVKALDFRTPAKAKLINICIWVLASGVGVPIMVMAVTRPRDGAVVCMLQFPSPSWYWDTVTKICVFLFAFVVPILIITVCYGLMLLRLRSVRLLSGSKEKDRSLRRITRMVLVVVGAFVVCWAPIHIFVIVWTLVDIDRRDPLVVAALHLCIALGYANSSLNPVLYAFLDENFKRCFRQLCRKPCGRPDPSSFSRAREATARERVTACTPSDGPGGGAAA
# Numbers without * were called inactive; ? = inconclusive; nt = no result given.
SMILES,UPR CHOP act,A1 inh,MC4R barr agon,UPR XBP1 act,MC4R antagonist,U2OS cAMP counter,MC4R cAMP antag,MC4R barr conf,MOR DOR agonist
CC(=O)Nc1ccc(C(=O)N2CCOCC2c2cc(C(=O)NCc3ccccc3)no2)cc1 (centres undefined),nt,nt,-2,nt,-3,nt,nt,nt,nt
O=C(CNC(=O)C12CC3CC(CC(C3)C1)C2)Nc1ncccc1O,1,0,0,0,5,nt,nt,nt,nt
CCc1nnc(NS(=O)(=O)c2ccc(NC(=S)NC(=O)/C=C/c3ccc(C(C)C)cc3)cc2)s1,7,1,24*,-1,29*,-2,-6,1,1
CCCCCc1ccc(OCCCC[n+]2ccc(C)cc2)c(CCCCC)c1,0,0,7,5,12,nt,nt,nt,nt
COC(=O)c1cc(NC(=O)c2ccc(C)cc2)c(=O)oc1C,3,-8,-2,4,6,nt,nt,nt,nt
O=C(NCC1CCOCC1)C1Cc2c(-c3ccccc3Oc3ccccc3)ccnc2O1 (centres undefined),nt,nt,-1,nt,0,nt,nt,nt,nt
CCCCCCCCCCCCCCCC[N+](C)(C)Cc1ccc(F)cc1,nt,nt,16*,nt,42*,-1,32*,31*,13
O=C(NCc1ccccc1)c1cc(C2CCCCN2S(=O)(=O)c2ccccc2)on1 (centres undefined),nt,nt,1,nt,4,nt,nt,nt,nt
CC(=O)OC[C@]12CC[C@H]3[C@@](C)(CC[C@H]4C(C)(C)CCC[C@]34C)[C@@H]1CC(C1=CC(=O)OC1O)O2 (some centres undefined),nt,nt,91*,nt,52*,6,35*,26*,82*
COc1ccc(OC)c(NC(=O)CCN2C(=O)c3cccc([N+](=O)[O-])c3C2=O)c1,1,-1,-1,-2,41*,13,27,nt,nt
O=C(Nc1ccccc1-c1nc2ccccc2[nH]1)c1ccc(N2C(=O)CCC2=O)cc1,6,0,10*,2,35*,-1,27,2,10
O=C(Nc1ccc2nc(SCc3ccc(Cl)cc3)sc2c1)c1ccccc1C(=O)N1CCOCC1,-3,0,10.0*,1,64*,30*,66*,24*,17
Cc1ccc(-c2nc3c(c(=O)[nH]c(=O)n3Cc3ccccc3)n2Cc2ccccc2)o1,nt,nt,-2,nt,9,nt,nt,nt,nt
CN(C)CCNC(=O)c1cccc(-c2cnc3c(NC=O)cc(-c4ccc(F)cc4)cn23)c1,nt,nt,-1,nt,-12,nt,nt,nt,nt
CCCCCCCCCC[N+](C)(C)CC/C=C1/c2ccccc2Sc2ccc(Cl)cc21,0,3,17*,3,41*,9,40*,18*,26*
CCn1c(CO)nc2c1c(=O)[nH]c(=O)n2Cc1ccccc1,2,0,-2,3,31*,0,2,nt,nt
Cn1c(C2CCCCC2)nc2c1c(=O)[nH]c(=O)n2Cc1ccccc1,-1,1,-3,2,34*,4,8,nt,nt
C[C@H](CO)N1C[C@H](C)[C@@H](CN(C)Cc2ccccc2)OCc2cnnn2CCCC1=O,nt,nt,-1,nt,0,nt,nt,nt,nt
CCCCOc1ccc(C)cc1CN(CCO)CCO,4,1,0,-3,1,nt,nt,nt,nt
CCOc1ccc(/C=N/NC(=S)NC2CC3CC2C2C=CCC32)cc1 (centres undefined),1,0,1,2,0,nt,nt,nt,nt
CCCNC(=O)C1(C)CCN(C(=O)/C=C/c2ccccc2)C1 (centres undefined),nt,nt,-1,nt,10,nt,nt,nt,nt
CCCCCCCCCCC[N+](C)(C)CC/C=C1/c2ccccc2Sc2ccc(Cl)cc21,1,?,21*,0,36*,7,30*,25*,19*
COc1ccccc1CNCc1cc(OC)c(OC)c(OC)c1,0,0,-1,-1,30*,0,-7,nt,nt
CC(OC(=O)c1cc2sccc2n1C)C(=O)NCc1ccc(F)cc1 (centres undefined),2,0,-2,-2,1,nt,nt,nt,nt
CCCCN(C)c1c(C)nc2ccc(C(=O)Nc3cc(-c4ccccc4)ccc3OC)cn12,nt,nt,1,nt,0,nt,nt,nt,nt
CCCC(=O)N1CCC1(C)C(=O)Nc1ncc(C(=O)OC)s1 (centres undefined),nt,nt,-1,nt,-3,nt,nt,nt,nt
Cc1nnc(-c2cccc(Br)c2)c2cn(-c3cccc(Br)c3)nc12,1,0,13*,1,33*,5,29*,6,5

# Compound activity as filed in PubChem BioAssay.
